Experimental data: ChEMBL document CHEMBL3603756, “Synthesis and apoptotic activity of new pyrazole derivatives in cancer cell lines” (2015)
Calls of active or inactive are those of the source. The calls are words filed in the database; no cut-off is given here.

Assays:
THP-1 [1] = experiment: Cytotoxicity against human THP1 cells assessed as cell viability at 12.5 ug/ml incubated for 24 hrs by MTS assay; type: functional; conditions: THP-1, 24 h, read-out: Activity
In short: (§1)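 Cells were held at 37 °C, 5% CO2 in humid air. HEp-2 (5 x 10³/well) and HCT-8 (7 x 10³/well) grew in DMEM + 10% heat-inactivated FBS and got compound (binary dilutions) 24 h after seeding. THP-1 (5 x 10³ cells, RPMI-1640 + 10% FBS) were added directly to the dilutions. Exposure lasted 24 h. MTS (CellTiter 96 AQueous One) read-out was absorbance at 490 nm.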

THP-1 [2] = experiment: Cytotoxicity against human THP1 cells assessed as cell viability at 25 ug/ml incubated for 24 hrs by MTS assay; type: functional; conditions: THP-1, 24 h, read-out: Activity; in short: as §1
THP-1 [3] = experiment: Cytotoxicity against human THP1 cells assessed as cell viability at 50 ug/ml incubated for 24 hrs by MTS assay; type: functional; conditions: THP-1, 24 h, read-out: Activity; in short: as §1
[4] = Cytotoxicity against human HCT8 cells assessed as cell viability at 12.5 ug/ml incubated for 24 hrs by MTS assay; type: functional; conditions: HCT-8, 24 h, read-out: Activity; in short: as §1
[5] = Cytotoxicity against human HCT8 cells assessed as cell viability at 25 ug/ml incubated for 24 hrs by MTS assay; type: functional; conditions: HCT-8, 24 h, read-out: Activity; in short: as §1
[6] = Cytotoxicity against human HCT8 cells assessed as cell viability at 50 ug/ml incubated for 24 hrs by MTS assay; type: functional; conditions: HCT-8, 24 h, read-out: Activity; in short: as §1
[7] = Cytotoxicity against human Hep2 cells assessed as cell viability at 12.5 ug/ml incubated for 24 hrs by MTS assay; type: functional; conditions: HEp-2, 24 h, read-out: Activity; in short: as §1
[8] = Cytotoxicity against human Hep2 cells assessed as cell viability at 25 ug/ml incubated for 24 hrs by MTS assay; type: functional; conditions: HEp-2, 24 h, read-out: Activity; in short: as §1
[9] = Cytotoxicity against human Hep2 cells assessed as cell viability at 50 ug/ml incubated for 24 hrs by MTS assay; type: functional; conditions: HEp-2, 24 h, read-out: Activity; in short: as §1
HCT-8 [10] = experiment: Induction of apoptosis in human HCT8 cells assessed necrosis level at 50 ug/ml incubated for 24 hrs by annexin V-FITC and propidium iodide staining based flow cytometry (reference value: 1.12%); type: functional
HCT-8 [11] = experiment: Induction of apoptosis in human HCT8 cells assessed early apoptosis level at 50 ug/ml incubated for 24 hrs by annexin V-FITC and propidium iodide staining based flow cytometry (reference value: 0.75%); type: functional
HCT-8 [12] = experiment: Induction of apoptosis in human HCT8 cells assessed late apoptosis level at 50 ug/ml incubated for 24 hrs by annexin V-FITC and propidium iodide staining based flow cytometry (reference value: 4.8%); type: functional
HCT-8 [13] = experiment: Induction of apoptosis in human HCT8 cells assessed viable cells level at 50 ug/ml incubated for 24 hrs by annexin V-FITC and propidium iodide staining based flow cytometry (reference value: 93.3%); type: functional
HEp-2 [14] = experiment: Increase in TRAIL-R2 protein expression in human Hep2 cells at 50 ug/ml incubated for 24 hrs by protein array method; type: functional, cell-based
HEp-2 [15] = experiment: Increase in TRAIL-R1 protein expression in human Hep2 cells at 50 ug/ml incubated for 24 hrs by protein array method; type: functional, cell-based
HEp-2 [16] = experiment: Increase in FADD protein expression in human Hep2 cells at 50 ug/ml incubated for 24 hrs by protein array method; type: functional, cell-based
HEp-2 [17] = experiment: Increase in Fas/TNFRSF6 protein expression in human Hep2 cells at 50 ug/ml incubated for 24 hrs by protein array method; type: functional, cell-based
HEp-2 [18] = experiment: Increase in caspase-8 levels in human Hep2 cells at 50 ug/ml incubated for 24 hrs by protein array method; type: functional, cell-based
HEp-2 [19] = experiment: Reduction in pro-caspase-3 levels in human Hep2 cells at 50 ug/ml incubated for 24 hrs by protein array method; type: functional, cell-based
HEp-2 [20] = experiment: Increase in cleaved-caspase-3 levels in human Hep2 cells at 50 ug/ml incubated for 24 hrs by protein array method; type: functional, cell-based
HEp-2 [21] = experiment: Reduction in XIAP levels in human Hep2 cells at 50 ug/ml incubated for 24 hrs by protein array method; type: functional, cell-based
HEp-2 [22] = experiment: Reduction in c-IAP1 levels in human Hep2 cells at 50 ug/ml incubated for 24 hrs by protein array method; type: functional, cell-based
HEp-2 [23] = experiment: Reduction in c-IAP2 levels in human Hep2 cells at 50 ug/ml incubated for 24 hrs by protein array method; type: functional, cell-based
HEp-2 [24] = experiment: Reduction in livin protein levels in human Hep2 cells at 50 ug/ml incubated for 24 hrs by protein array method; type: functional, cell-based
HEp-2 [25] = experiment: Reduction in survivin protein levels in human Hep2 cells at 50 ug/ml incubated for 24 hrs by protein array method; type: functional, cell-based
HEp-2 [26] = experiment: Reduction in HSP27 protein levels in human Hep2 cells at 50 ug/ml incubated for 24 hrs by protein array method; type: functional, cell-based
HEp-2 [27] = experiment: Reduction in HSP70 protein levels in human Hep2 cells at 50 ug/ml incubated for 24 hrs by protein array method; type: functional, cell-based
HEp-2 [28] = experiment: Induction of apoptosis in human Hep2 cells assessed as increase in p53 S15/S46/S392 phosphorylation level at 50 ug/ml incubated for 24 hrs by protein array method; type: functional, cell-based
HEp-2 [29] = experiment: Induction of cell cycle arrest in human Hep2 cells assessed accumulation at G2/M phase incubated for 24 hrs by propidium iodide staining based flow cytometry; type: functional
HEp-2 [30] = experiment: Induction of cell cycle arrest in human Hep2 cells assessed accumulation at G0/G1 phase at 10 ug/ml incubated for 24 hrs by propidium iodide staining based flow cytometry (reference value: 74.51%); type: functional
HEp-2 [31] = experiment: Induction of cell cycle arrest in human Hep2 cells assessed accumulation at G0/G1 phase at 50 ug/ml incubated for 24 hrs by propidium iodide staining based flow cytometry (reference value: 74.51%); type: functional
HEp-2 [32] = experiment: Induction of cell cycle arrest in human Hep2 cells assessed accumulation at S phase at 10 ug/ml incubated for 24 hrs by propidium iodide staining based flow cytometry (reference value: 21.06%); type: functional
HEp-2 [33] = experiment: Induction of cell cycle arrest in human Hep2 cells assessed accumulation at S phase at 50 ug/ml incubated for 24 hrs by propidium iodide staining based flow cytometry (reference value: 21.06%); type: functional
HEp-2 [34] = experiment: Induction of cell cycle arrest in human Hep2 cells assessed accumulation at G2/M phase at 10 ug/ml incubated for 24 hrs by propidium iodide staining based flow cytometry (reference value: 7.82%); type: functional
HEp-2 [35] = experiment: Induction of cell cycle arrest in human Hep2 cells assessed accumulation at G2/M phase at 50 ug/ml incubated for 24 hrs by propidium iodide staining based flow cytometry (reference value: 7.82%); type: functional
[36] = Reduction in PRKAA1 gene expression in human Hep2 cells at 10 ug/ml incubated for 24 hrs by real-time PCR method; type: functional, cell-based; conditions: HEp-2
In short: (§2)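 HEp-2 cells were treated 24 h at 10 or 50 µg/mL. Total RNA was extracted with Trizol, and 2 µg was reverse-transcribed. 50 ng cDNA went into TaqMan real-time PCR with beta-actin as endogenous control. Relative expression was calculated by the ∆∆CT method. Each experiment was run three times.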

[37] = Reduction in PRKAA1 gene expression in human Hep2 cells at 50 ug/ml incubated for 24 hrs by real-time PCR method; type: functional, cell-based; conditions: HEp-2; in short: as §2
[38] = Reduction in PRKAA2 gene expression in human Hep2 cells at 10 ug/ml incubated for 24 hrs by real-time PCR method; type: functional, cell-based; conditions: HEp-2; in short: as §2
[39] = Reduction in PRKAA2 gene expression in human Hep2 cells at 50 ug/ml incubated for 24 hrs by real-time PCR method; type: functional, cell-based; conditions: HEp-2; in short: as §2

Cn1cc(C(=O)/N=C2\SCC(C)(O)N2c2ccc(I)cc2)cn1 (centres undefined)
viability at 12.5 µg/mL (THP-1 [1]): 97% | viability at 25 µg/mL (THP-1 [2]): 84.1% | viability at 50 µg/mL (THP-1 [3]): 38.4% | viability at 12.5 µg/mL [4]: 100% | viability at 25 µg/mL [5]: 100% | viability at 50 µg/mL [6]: 90.2% | viability at 12.5 µg/mL [7]: 100% | viability at 25 µg/mL [8]: 100% | viability at 50 µg/mL [9]: 89% | Activity (HCT-8 [10]): 1.44% | Activity (HCT-8 [11]): 4.96% | Activity (HCT-8 [12]): 3.37% | Activity (HCT-8 [13]): 90.2% | Activity (HEp-2 [14]): Active | Activity (HEp-2 [15]): Active | Activity (HEp-2 [16]): Active | Activity (HEp-2 [17]): Active | Activity (HEp-2 [18]): Active | Activity (HEp-2 [19]): Active | Activity (HEp-2 [20]): Active | Activity (HEp-2 [21]): Active | Activity (HEp-2 [22]): Active | Activity (HEp-2 [23]): Active | Activity (HEp-2 [24]): Active | Activity (HEp-2 [25]): Active | Activity (HEp-2 [26]): Active | Activity (HEp-2 [27]): Active | Activity (HEp-2 [28]): Active | Activity (HEp-2 [29]): Dose-dependent effect | Activity (HEp-2 [30]): 74.73% | Activity (HEp-2 [31]): 43.62% | Activity (HEp-2 [32]): 17.85% | Activity (HEp-2 [33]): 27.01% | Activity (HEp-2 [34]): 14.92% | Activity (HEp-2 [35]): 33.4% | Activity [36]: Active | Activity [37]: Active | Activity [38]: Active | Activity [39]: Active
